Experimental data: ChEMBL document CHEMBL1126613, “Centrally acting serotonergic agents. Synthesis and structure-activity relationships of C-1- or C-3-substituted derivatives of 8-hydroxy-2-(di-n-propylamino)tetralin” (J Med Chem, 1993)
“And” between values parts separate entries of the source, which are not always exact repeats. Identical values can stand only once.

What was measured:
Mus musculus [1] = experiment: Tested in vivo for the effective dose administered orally in mouse hypothermia assay; type: functional; settings: po
Procedure, shortened: (§1)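 Charles River CF-1 mice (18-22 g, 4 per dose), housed individually 20 min before testing. Rectal temperature taken before dosing and 20 min after (sc 0.1 mL; oral 0.2 mL by gavage needle). A drop of ≥2 °F counted as positive. Doses started at 30 mg/kg and fell by half-log until 0/4 responded.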

Mus musculus [2] = experiment: Behavioral time in mouse face to face assay at 3.6 umol/kg administered subcutaneously; type: functional
Procedure, shortened: (§2)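 Male CF-1 mice (Charles River, 19-29 g), 8 pairs per dose, dosed sc, ip or orally in 0.25% methylcellulose or 0.1% citric acid; 30 min absorption housed with familiar partner. Pairs from different home cages placed in small litter-floored cage; face-to-face interaction duration scored visually for 3 min. Wilcoxon rank sum (two-tailed) vs daily control, p < 0.05.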

Mus musculus [3] = experiment: Behavioral time in mouse face to face assay at 0.4 umol/kg administered subcutaneously; type: functional; procedure, shortened: as §2
Mus musculus [4] = experiment: Behavioral time in mouse face to face assay at 36 umol/kg administered subcutaneously; type: functional; procedure, shortened: as §2
Rattus norvegicus [5] = experiment: Effect on the synthesis rate of dopamine (DOPA) accumulation at the dose of 3.6 umol/kg in the rat ventral limbic brain region; type: functional, Limbic system
Procedure, shortened: (§3)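 Male Sprague-Dawley rats dosed sc with drug or vehicle at time zero. NSD 1015 (100 mg/kg ip) given 15 min later to block aromatic decarboxylase. Brain DOPA and 5-HTP measured by electrochemical detection with peak integration. Expressed as percent change from NSD 1015 plus saline controls. Control and test groups N = 6 each, compared by unpaired t test.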

Mus musculus [6] = experiment: Behavioral time in mouse face to face assay at 0 umol/kg administered subcutaneously; type: functional; procedure, shortened: as §2
Rattus norvegicus [7] = experiment: Effect on the synthesis rate of 5 HTP accumulation at the dose of 3.6 umol/kg in the rat ventral limbic brain region; type: functional, Limbic system; procedure, shortened: as §3
Mus musculus [8] = experiment: In vivo effective dose administered subcutaneously in mouse hypothermia assay.; type: functional; settings: sc; procedure, shortened: as §1
Rattus norvegicus [9] = organism: Rattus norvegicus; experiment: Effect on the synthesis rate of 5 HTP accumulation at the dose of […] in the rat ventral limbic brain region; type: functional, Limbic system
Rattus norvegicus [10] = organism: Rattus norvegicus; experiment: Effect on the synthesis rate of dopamine (DOPA) accumulation at the dose of […] in the rat ventral limbic brain region; type: functional, Limbic system
Felis catus [11] = experiment: Maximum decrease on arterial blood pressure at 1 mg/kg; type: functional
Procedure, shortened: (§4)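 Adult cats (2.5-4.0 kg) anesthetized with ketamine 11 mg/kg im, then chloralose 80 mg/kg iv. Femoral artery cannulated for blood pressure, femoral vein for drug. Ventilated, paralyzed with gallamine 4 mg/kg iv, rectal temperature held at 37-38 °C. Cumulative iv doses given at 20-min intervals. Maximum decrease reported following a 1 mg/kg iv dose.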

Felis catus [12] = experiment: Dose on arterial blood pressure (BP) in anesthetized cat; type: functional; procedure, shortened: as §4
Felis catus [13] = organism: Felis catus; experiment: Dose at which the SND has been reduced to 50% of the pretreatment value; type: functional
Procedure, shortened: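 Adult cats (2.5-4.0 kg), ketamine 11 mg/kg im then chloralose 80 mg/kg iv, ventilated, gallamine-paralyzed, rectal temperature 37-38 °C. Sympathetic nerve discharge quantified by cumulative integration. Cumulative iv doses were given at 20-min intervals. Value is the dose reducing discharge to 50% of pretreatment.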

Mus musculus [14] = experiment: Tested in vivo for the maximum temperature decrease in mouse hypothermia assay.; type: functional
Procedure, shortened: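 CF-1 mice (18-22 g, 4 per dose), dosed sc or orally. Rectal temperature measured before dosing and 20 min after. The mean maximum temperature drop (°F) at 20 min after any dose is recorded as an efficacy index.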

Felis catus [15] = organism: Felis catus; experiment: Maximum decrease observed; type: functional; parameters: unit not given here
Mus musculus [16] = experiment: In vivo effective dose administered orally in mouse hypothermia assay (approximate ED50).; type: functional; settings: po; procedure, shortened: as §1
Mus musculus [17] = experiment: Behavioral time in mouse isolation-induced aggression assay at 9.7 umol/kg administered perorally; type: functional
Procedure, shortened: (§5)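 Male CF-1 mice. Residents were isolated singly for at least 1 month; group-housed intruders were kept 4-6/cage. Mice weighed 28-30 g at first test. Residents got drug ip or orally in 0.25% methylcellulose or 0.1% citric acid 30 min before an untreated intruder was introduced. Latency to fighting was recorded, capped at 600 s. Dosing was blind, 6/group (vehicle n = 12), Wilcoxon rank sum.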

Mus musculus [18] = experiment: Behavioral time in mouse face to face assay at 0 umol/kg administered perorally; type: functional; procedure, shortened: as §2
Mus musculus [19] = experiment: Behavioral time in mouse face to face assay at 0.3 umol/kg administered perorally; type: functional; procedure, shortened: as §2
Mus musculus [20] = experiment: Behavioral time in mouse face to face assay at 32.5 umol/kg administered perorally; type: functional; procedure, shortened: as §2
Mus musculus [21] = experiment: Behavioral time in mouse face to face assay at 3.2 umol/kg administered perorally; type: functional; procedure, shortened: as §2
Rattus norvegicus [22] = experiment: Effect on the synthesis rate of 5 HTP accumulation at the dose of 3.2 umol/kg in the rat ventral limbic brain region; type: functional, Limbic system; procedure, shortened: as §3
Mus musculus [23] = experiment: Behavioral time in mouse isolation-induced aggression assay at 0 umol/kg administered perorally; type: functional; procedure, shortened: as §5
Mus musculus [24] = experiment: Behavioral time in mouse isolation-induced aggression assay at 32.5 umol/kg administered perorally; type: functional; procedure, shortened: as §5
Rattus norvegicus [25] = experiment: Effect on the synthesis rate of dopamine (DOPA) accumulation at the dose of 3.2 umol/kg in the rat ventral limbic brain region; type: functional, Limbic system; procedure, shortened: as §3
Rattus norvegicus [26] = experiment: Effect on the synthesis rate of 5 HTP accumulation at the dose of 3.4 umol/kg in the rat ventral limbic brain region; type: functional, Limbic system; procedure, shortened: as §3
Rattus norvegicus [27] = experiment: Effect on the synthesis rate of dopamine (DOPA) accumulation at the dose of 3.4 umol/kg in the rat ventral limbic brain region; type: functional, Limbic system; procedure, shortened: as §3
Rattus norvegicus [28] = experiment: Effect on the synthesis rate of 5 HTP accumulation at the dose of 10 umol/kg in the rat ventral limbic brain region; type: functional, Limbic system; procedure, shortened: as §3
Rattus norvegicus [29] = experiment: Effect on the synthesis rate of dopamine (DOPA) accumulation at the dose of 100 umol/kg in the rat ventral limbic brain region; type: functional, Limbic system; procedure, shortened: as §3
Rattus norvegicus [30] = experiment: Effect on the synthesis rate of dopamine (DOPA) accumulation at the dose of 10 uM/kg in the rat ventral limbic brain region; type: functional, Limbic system; procedure, shortened: as §3
Rattus norvegicus [31] = experiment: Effect on the synthesis rate of 5 HTP accumulation at the dose of 100 umol/kg in the rat ventral limbic brain region; type: functional, Limbic system; procedure, shortened: as §3

Compound	ED50 (Mus musculus [1]) [µmol/kg]	ED50 (Mus musculus [8]) [µmol/kg]	Max decrease (Felis catus [11])	ED50 (Felis catus [13]) [µmol/kg]	TMP.decrease (Mus musculus [14])	Max decrease (Felis catus [15])	BP (Felis catus [12]) [%]	other results
C=CCN[C@@H]1CCc2cccc(O)c2[C@@H]1CC=C	> 107	1.1						Time (Mus musculus [2]): 0.5 s; Time (Mus musculus [3]): 0.8 s; Time (Mus musculus [4]): 2.6 s; Change (Rattus norvegicus [5]): 38%; Time (Mus musculus [6]): 0.8 s; Change (Rattus norvegicus [7]): -48%
CCC[C@H]1c2c(cccc2OC)CC[C@H]1N(CCC)CCC		51	87	> 2.94	2.8 degrees F			Change (Rattus norvegicus [9]): -3.9%; Change (Rattus norvegicus [10]): -14%; Max decrease (Felis catus [12]): 137
C=CCN[C@@H]1CCc2cccc(OC)c2[C@H]1CC=C (relative stereo)	79	5.9	45	1.19	11.5 degrees F and 6.6 degrees F	10	59	
C=CCN[C@@H]1CCc2cccc(OC)c2[C@H]1CC1CC1 (relative stereo)		24			6.2 degrees F			ED50 (Mus musculus [16]): > 97 µmol/kg
C=CCN(CCC)[C@@H]1CCc2cccc(OC)c2C1=C		> 97	51	0.91	3.6 degrees F	20	59	Time (Mus musculus [17]): 61 s; Time (Mus musculus [18]): 0.7 s; Time (Mus musculus [19]): 1.9 s; Time (Mus musculus [20]): 2.5 s; Time (Mus musculus [21]): 1.9 s; Change (Rattus norvegicus [22]): -52%; Time (Mus musculus [23]): 56 s; Time (Mus musculus [24]): 416 s; Change (Rattus norvegicus [25]): -36%
C=CC[C@H]1c2c(cccc2OC)CC[C@H]1N(CCC)CCC		> 89						
C=CC[C@H]1c2c(cccc2OC)CC[C@H]1NCCC	78	3.4	57	0.27	7.6 degrees F and 6 degrees F	10	85	Change (Rattus norvegicus [26]): -50%; Change (Rattus norvegicus [27]): 2.2%
C=CC[C@H]1c2cccc(OC)c2CC[C@H]1NCCC								Change (Rattus norvegicus [28]): 17%; Change (Rattus norvegicus [29]): -24%; Change (Rattus norvegicus [30]): 35%; Change (Rattus norvegicus [31]): -36%
C=CCN[C@@H]1CCc2cccc(OC)c2[C@@H]1CO	> 106	1.4	48	0.09		5	82	
